The entries come from a sample that favours hits as a whole.
Lmaj promast: reduces viability of Leishmania major promastigotes; resazurin fluorescence viability; 9% of 200,000 active; inhibition, % at 10 µM; in the data active = inhibition above about 50%;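 note: promastigotes grown with compound for 44 hours at 28 °C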
T cruzi repl: T. cruzi replication inhibition | T. cruzi beta-gal in NIH3T3, luminescence, 90 h | inhibition, % (concentration not given with the values) | 1.4% of 300,000 active | AID 1885;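 active = mean inhibition across valid replicates above about 55%, limit read from the data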;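 note: signal also drops with host cell toxicity which is not excluded here; 0% = plate median of DMSO wells and 100% = zero luminescence signal; higher percent means less beta-gal luminescence so fewer parasites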
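Read-out: Parasite load inhibition, % | Test system: Mouse NIH/3T3 fibroblasts infected with β-gal-expressing T. cruzi Tulahuen C4 | Amount: 5,000 cells/well | Medium: DMEM, 2% fetal bovine serum | Signal: GalScreen β-gal luminescence, detergent lysis, 60 min | Timing: 3 h attach, ≥90 h co-culture | Also added: Tulahuen C4 trypomastigotes, 5000/well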
Hsp70 activator: Hsp70 transcriptional activation, primary screen; AID 1203; HeLa Hsp70 promoter luciferase reporter, luminescence; scaled: vehicle 0, proteasome-inhibitor control 100%; activation, % at 10 µM; 0.04% of 200,000 active;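 active = activation above the mean across all tested compounds plus 3 SD, cutoff set per campaign, cut at about 5.5% in these data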;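 note: 100% = MG132 at 30 µM as the positive control and 0% = DMSO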
HSF1 activator: increases HSF-1 driven luciferase reporter signal. AID 504408. NIH3T3-HGL HSF-1 luciferase reporter, MG132, 8 h; 100% = twice DMSO control signal. 1.7% of 300,000 active. activation, % at 9 µM;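 active = mean replicate activation of at least 50% with a set share of replicates each reaching 50%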;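 note: 0% = median of the neutral control wells and 100% = twice that signal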
HSF1 inhib: HSF1 inhibition. NIH3T3-HGL HSE-luciferase, MG132-induced, luminescence 8 h; stronger effect = lower value. activity change, negative = inhibition, % at 7.5 µM (by protocol). 0.77% of 300,000 active;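 active = more than half of replicate wells show activity change below -50%, luminescence cut by over half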;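 note: luciferase reports HSF-1 transcriptional activity via heat shock element; 0% = median of DMSO wells and -100% = zero luminescence signal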
Active calls of the source: *.

What do the screens show for `O=C(O)CSc1ccc2nnc(-c3cccnc3)n2n1`?
Lmaj promast: -4; T cruzi repl: -5; Hsp70 activator: 0; HSF1 activator: 1; HSF1 inhib: -8

What do the screens show for `O=C(NC1CCCCC1)C(c1ccccc1)N1CCc2ccccc21` (stereo not given)?
Lmaj promast: 50*; T cruzi repl: 17; Hsp70 activator: 0; HSF1 activator: 18; HSF1 inhib: 0

Results for Cc1cc(N2CCCCC2)n2nc(C)c(-c3ccccc3)c2n1 ?
Lmaj promast: 8; T cruzi repl: 22; Hsp70 activator: 0; HSF1 activator: 6; HSF1 inhib: 1

Results for C=CCOC(=O)C(=O)/C=C/c1ccc2c(c1)Cc1ccccc1-2 ?
Lmaj promast: 1; T cruzi repl: -1; Hsp70 activator: 0; HSF1 activator: 1; HSF1 inhib: -1

How did CC1CCN(Cc2nnnn2CCCC(=O)N(C)C2CCOC2)CC1 (stereo not given) do in these assays?
T cruzi repl: -5; HSF1 activator: -5; HSF1 inhib: -6

Results for O=C(/C=C/c1ccccc1)c1c[nH]c2ccccc12 ?
T cruzi repl: -10; HSF1 activator: 111*; HSF1 inhib: 54

What do the screens show for `O=c1c2c([N+](=O)[O-])cc([N+](=O)[O-])cc2sn1Cc1ccccc1`?
T cruzi repl: 57*; HSF1 activator: -30; HSF1 inhib: -21

What do the screens show for `Cc1c(Cc2ccccc2)sc(/N=C/c2c(O)ccc3ccccc23)c1C(N)=O`?
Lmaj promast: -12; T cruzi repl: -12; Hsp70 activator: 0; HSF1 activator: -55; HSF1 inhib: -58*

How did CC(C)CCNc1nc(-c2ccco2)c2c(c1C#N)CCCC2 do in these assays?
Lmaj promast: 3; T cruzi repl: 19; Hsp70 activator: 0; HSF1 activator: -7; HSF1 inhib: -2

Results for Cc1ccc(CNC(=O)CS(=O)(=O)Cc2nc(-c3ccc(C)cc3)oc2C)cc1 ?
T cruzi repl: 9; HSF1 activator: -8; HSF1 inhib: -5

Results for O=C(C1CCCN(Cc2ccccc2Cl)C1)N1CCCCC1 (stereo not given) ?
T cruzi repl: 14; HSF1 activator: -7; HSF1 inhib: -10

What do the screens show for `O=C(NCCOc1ccccc1F)c1ccccc1SCc1ccc(F)cc1`?
Lmaj promast: 54*; T cruzi repl: 20; Hsp70 activator: 0; HSF1 activator: 15; HSF1 inhib: -3

How did O=C(CCNC(=O)c1ccccc1Cl)Nc1ccc(Cl)c(C(F)(F)F)c1 do in these assays?
Lmaj promast: 51*; T cruzi repl: 8; Hsp70 activator: 0; HSF1 activator: 1; HSF1 inhib: -2

What do the screens show for `CC(Sc1n[nH]c(-c2ccccc2)n1)C(=O)c1c(N)n(C)c(=O)n(C)c1=O` (stereo not given)?
T cruzi repl: -9; HSF1 activator: 44; HSF1 inhib: 2

Results for COc1cccc(NC(=O)c2ccc(OC(F)(F)F)cc2)c1 ?
T cruzi repl: -22; HSF1 activator: 26; HSF1 inhib: 17

Results for CN(CC(=O)Nc1ccc(OC(F)(F)F)cc1)S(=O)(=O)c1cnc[nH]1 ?
T cruzi repl: -1; HSF1 activator: -7; HSF1 inhib: -2

What do the screens show for `O=C(Nc1cc(Br)ccc1O)c1cc(-c2ccccc2)on1`?
T cruzi repl: -6; HSF1 activator: 44; HSF1 inhib: 9

Results for O=C(C1CCCN(CCCc2ccccc2)C1)N1CCCCCC1 (stereo not given) ?
Lmaj promast: 71*; T cruzi repl: 40; Hsp70 activator: 0; HSF1 activator: -19; HSF1 inhib: 8

Results for CC1(c2ccccn2)Nc2ccccc2-c2nc3ccccc3n21 (stereo not given) ?
Lmaj promast: 53*; T cruzi repl: -1; Hsp70 activator: 0; HSF1 activator: 50; HSF1 inhib: 34

Results for Cc1c(Nc2ncccc2C(=O)O)cccc1C(F)(F)F ?
T cruzi repl: 18; HSF1 activator: 6; HSF1 inhib: 9

Results for O=C(Nc1nc2c(s1)CCCC2)Oc1ccccc1 ?
Lmaj promast: -8; T cruzi repl: -6; Hsp70 activator: 0; HSF1 activator: -15; HSF1 inhib: -7

From PubChem
